In ChEMBL document CHEMBL3045677, “Sulfonamide-1,2,4-thiadiazole derivatives as antifungal and antibacterial agents: synthesis, biological evaluation, lipophilicity, and conformational studies” (2010):
Values after ≈ are worked out from the molar mass of the structure shown.

What was measured:
Penicillium ochrochloron = test: Antifungal activity against Penicillium ochrochloron ATCC 9112 at 28 degC measured after 72 hr by microdilution method; type: functional; conditions: ATCC 9112, 72 h
Method in brief: (§1)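 Fungi were kept on malt agar at 4 °C. Spores were washed off with sterile 0.85% saline containing 0.1% Tween 80 and adjusted to about 1.0×10⁵ per well. Compounds were dissolved in DMSO (1 mg/ml stock) and serially diluted in malt broth with inoculum in 96-well plates, 72 h at 28 °C, for MIC. MFC came from subculture into fresh broth for a further 72 h at 28 °C.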

Salmonella typhimurium [1] = test: Antibacterial activity against Salmonella enterica subsp. enterica serovar TyphimuriumATCC 13311 at […] degC measured after 72 hr by microdilution method; type: functional, Salmonella enterica subsp. enterica serovar Typhimurium; conditions: ATCC 13311, 72 h
Method in brief: (§2)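 Bactericidal endpoint: after the 24 h broth microdilution (1.0×10⁴ CFU per well, LB broth, […] °C), wells were serially subcultured into plates of fresh broth and incubated a further 72 h. MBC was the lowest concentration with no visible growth, taken as 99.5% killing of the original inoculum.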

Fulvia fulva = test: Antifungal activity against Passalora fulva TK5318 at 28 degC measured after 72 hr by microdilution method; type: functional; conditions: TK5318, 72 h; method in brief: as §1
Staphylococcus aureus [2] = test: Antibacterial activity against Staphylococcus aureus ATCC 6538 at […] degC measured after 72 hr by microdilution method; type: functional; conditions: ATCC 6538, 72 h; method in brief: as §2
Micrococcus flavus [3] = test: Antibacterial activity against Micrococcus flavus ATCC 10240 at […] degC measured after 72 hr by microdilution method; type: functional; conditions: ATCC 10240, 72 h; method in brief: as §2
Aspergillus versicolor = test: Antifungal activity against Aspergillus versicolor ATCC 11730 at 28 degC measured after 72 hr by microdilution method; type: functional; conditions: ATCC 11730, 72 h; method in brief: as §1
Escherichia coli [4] = test: Antibacterial activity against Escherichia coli ATCC 35210 at […] degC measured after 72 hr by microdilution method; type: functional; conditions: ATCC 35210, 72 h; method in brief: as §2
Aspergillus flavus = test: Antifungal activity against Aspergillus flavus ATCC 9643 at 28 degC measured after 72 hr by microdilution method; type: functional; conditions: ATCC 9643, 72 h; method in brief: as §1
Proteus mirabilis [5] = test: Antibacterial activity against Proteus mirabilis at […] degC measured after 24 hr by microdilution method; type: functional
Method in brief: (§3)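 Bacteria suspended in sterile saline at 1.0×10⁵ CFU/ml and added at 1.0×10⁴ CFU per well to LB broth with compound (1 mg/ml) in 96-well plates. Incubated 24 h at […] °C. MIC was the lowest concentration without visible growth under a binocular microscope. OD 655 nm was read against a blank and a positive control.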

Aspergillus fumigatus = test: Antifungal activity against plant isolate Aspergillus fumigatus at 28 degC measured after 72 hr by microdilution method; type: functional; method in brief: as §1
Pseudomonas aeruginosa [6] = test: Antibacterial activity against Pseudomonas aeruginosa ATCC 27853 at […] degC measured after 72 hr by microdilution method; type: functional; conditions: ATCC 27853, 72 h; method in brief: as §2
Aspergillus niger = test: Antifungal activity against Aspergillus niger ATCC 6275 at 28 degC measured after 72 hr by microdilution method; type: functional; conditions: ATCC 6275, 72 h; method in brief: as §1
Bacillus cereus [7] = test: Antibacterial activity against clinical isolate Bacillus cereus at […] degC measured after 24 hr by microdilution method; type: functional; method in brief: as §3
Trichoderma viride = test: Antifungal activity against Hypocrea rufa IAM 5061 at 28 degC measured after 72 hr by microdilution method; type: functional; conditions: IAM 5061, 72 h; method in brief: as §1
Listeria monocytogenes [8] = test: Antibacterial activity against Listeria monocytogenes NCTC 7973 at […] degC measured after 24 hr by microdilution method; type: functional; conditions: NCTC 7973, 24 h; method in brief: as §3
Micrococcus flavus [9] = test: Antibacterial activity against Micrococcus flavus ATCC 10240 at […] degC measured after 24 hr by microdilution method; type: functional; conditions: ATCC 10240, 24 h; method in brief: as §3
Listeria monocytogenes [10] = test: Antibacterial activity against Listeria monocytogenes NCTC 7973 at […] degC measured after 72 hr by microdilution method; type: functional; conditions: NCTC 7973, 72 h; method in brief: as §2
Salmonella typhimurium [11] = test: Antibacterial activity against Salmonella enterica subsp. enterica serovar Typhimurium ATCC 13311 at […] degC measured after 24 hr by microdilution method; type: functional; conditions: ATCC 13311, 24 h; method in brief: as §3
Proteus mirabilis [12] = test: Antibacterial activity against Proteus mirabilis at […] degC measured after 72 hr by microdilution method; type: functional; method in brief: as §2
Talaromyces funiculosus = test: Antifungal activity against Talaromyces funiculosus ATCC 36839 at 28 degC measured after 72 hr by microdilution method; type: functional; conditions: ATCC 36839, 72 h; method in brief: as §1
Escherichia coli [13] = test: Antibacterial activity against Escherichia coli ATCC 35210 at […] degC measured after 24 hr by microdilution method; type: functional; conditions: ATCC 35210, 24 h; method in brief: as §3
Pseudomonas aeruginosa [14] = test: Antibacterial activity against Pseudomonas aeruginosa ATCC 27853 at […] degC measured after 24 hr by microdilution method; type: functional; conditions: ATCC 27853, 24 h; method in brief: as §3
Staphylococcus aureus [15] = test: Antibacterial activity against Staphylococcus aureus ATCC 6538 at […] degC measured after 24 hr by microdilution method; type: functional; conditions: ATCC 6538, 24 h; method in brief: as §3
Bacillus cereus [16] = test: Antibacterial activity against clinical isolate Bacillus cereus at […] degC measured after 72 hr by microdilution method; type: functional; method in brief: as §2

`COc1cc(Cc2nnc(Nc3ccc(C(F)(F)F)cc3)s2)c(S(=O)(=O)N2CCCCC2)cc1OC` was tested, and the MFC (Penicillium ochrochloron) was 36.8 µM (≈ 20 µg/mL), the MIC (Penicillium ochrochloron) was 18.4 µM (≈ 9.98 µg/mL) and the MBC (Salmonella typhimurium [1]) was 18.4 µM (≈ 9.98 µg/mL). For the same molecule, the MFC (Fulvia fulva) was 18.4 µM (≈ 9.98 µg/mL), the MIC (Fulvia fulva) was 9.2 µM (≈ 4.99 µg/mL) and the MBC (Staphylococcus aureus [2]) was 36.8 µM (≈ 20 µg/mL). For the same molecule, the MBC (Micrococcus flavus [3]) was 18.4 µM (≈ 9.98 µg/mL), the MFC (Aspergillus versicolor) was 18.4 µM (≈ 9.98 µg/mL) and the MIC (Aspergillus versicolor) was 9.2 µM (≈ 4.99 µg/mL). It also gave an MBC (Escherichia coli [4]) of 36.8 µM (≈ 20 µg/mL), an MFC (Aspergillus flavus) of 36.8 µM (≈ 20 µg/mL) and an MIC (Aspergillus flavus) of 18.4 µM (≈ 9.98 µg/mL). The MIC (Proteus mirabilis [5]) was 36.8 µM (≈ 20 µg/mL), the MFC (Aspergillus fumigatus) was 36.8 µM (≈ 20 µg/mL) and the MIC (Aspergillus fumigatus) was 9.2 µM (≈ 4.99 µg/mL). For the same molecule, the MBC (Pseudomonas aeruginosa [6]) was 18.4 µM (≈ 9.98 µg/mL), the MFC (Aspergillus niger) was 36.8 µM (≈ 20 µg/mL) and the MIC (Aspergillus niger) was 18.4 µM (≈ 9.98 µg/mL). The MIC (Bacillus cereus [7]) was 9.2 µM (≈ 4.99 µg/mL), the MFC (Trichoderma viride) was 18.4 µM (≈ 9.98 µg/mL) and the MIC (Trichoderma viride) was 9.2 µM (≈ 4.99 µg/mL). The MIC (Listeria monocytogenes [8]) was 18.4 µM (≈ 9.98 µg/mL), the MIC (Micrococcus flavus [9]) was 9.2 µM (≈ 4.99 µg/mL) and the MBC (Listeria monocytogenes [10]) was 73.6 µM (≈ 39.9 µg/mL). The MIC (Salmonella typhimurium [11]) was 9.2 µM (≈ 4.99 µg/mL), the MBC (Proteus mirabilis [12]) was 73.6 µM (≈ 39.9 µg/mL) and the MFC (Talaromyces funiculosus) was 18.4 µM (≈ 9.98 µg/mL). It also gave an MIC (Talaromyces funiculosus) of 9.2 µM (≈ 4.99 µg/mL), an MIC (Escherichia coli [13]) of 18.4 µM (≈ 9.98 µg/mL) and an MIC (Pseudomonas aeruginosa [14]) of 9.2 µM (≈ 4.99 µg/mL). It also gave an MIC (Staphylococcus aureus [15]) of 18.4 µM (≈ 9.98 µg/mL) and an MBC (Bacillus cereus [16]) of 18.4 µM (≈ 9.98 µg/mL).

Work on `COc1cc(Cc2nnc(Nc3ccc([N+](=O)[O-])cc3)s2)c(S(=O)(=O)N2CCCCC2)cc1OC` yielded an MFC (Penicillium ochrochloron) of 38.6 µM (≈ 20.1 µg/mL), an MIC (Penicillium ochrochloron) of 19.3 µM (≈ 10 µg/mL) and an MBC (Salmonella typhimurium [1]) of 19.3 µM (≈ 10 µg/mL). It also gave an MFC (Fulvia fulva) of 19.3 µM (≈ 10 µg/mL), an MIC (Fulvia fulva) of 9.7 µM (≈ 5.04 µg/mL) and an MBC (Staphylococcus aureus [2]) of 77.2 µM (≈ 40.1 µg/mL). It also gave an MBC (Micrococcus flavus [3]) of 38.6 µM (≈ 20.1 µg/mL), an MFC (Aspergillus versicolor) of 38.6 µM (≈ 20.1 µg/mL) and an MIC (Aspergillus versicolor) of 19.3 µM (≈ 10 µg/mL). It also gave an MBC (Escherichia coli [4]) of 38.6 µM (≈ 20.1 µg/mL), an MFC (Aspergillus flavus) of 38.6 µM (≈ 20.1 µg/mL) and an MIC (Aspergillus flavus) of 19.3 µM (≈ 10 µg/mL). It also gave an MIC (Proteus mirabilis [5]) of 38.6 µM (≈ 20.1 µg/mL), an MFC (Aspergillus fumigatus) of 38.6 µM (≈ 20.1 µg/mL) and an MIC (Aspergillus fumigatus) of 19.3 µM (≈ 10 µg/mL). The MBC (Pseudomonas aeruginosa [6]) was 19.3 µM (≈ 10 µg/mL), the MFC (Aspergillus niger) was 38.6 µM (≈ 20.1 µg/mL) and the MIC (Aspergillus niger) was 19.3 µM (≈ 10 µg/mL). It also gave an MIC (Bacillus cereus [7]) of 19.3 µM (≈ 10 µg/mL), an MFC (Trichoderma viride) of 19.3 µM (≈ 10 µg/mL) and an MIC (Trichoderma viride) of 9.7 µM (≈ 5.04 µg/mL). It also gave an MIC (Listeria monocytogenes [8]) of 19.3 µM (≈ 10 µg/mL), an MIC (Micrococcus flavus [9]) of 19.3 µM (≈ 10 µg/mL) and an MBC (Listeria monocytogenes [10]) of 77.2 µM (≈ 40.1 µg/mL). The MIC (Salmonella typhimurium [11]) was 9.7 µM (≈ 5.04 µg/mL), the MBC (Proteus mirabilis [12]) was 77.2 µM (≈ 40.1 µg/mL) and the MFC (Talaromyces funiculosus) was 38.6 µM (≈ 20.1 µg/mL). The MIC (Talaromyces funiculosus) was 19.3 µM (≈ 10 µg/mL), the MIC (Escherichia coli [13]) was 19.3 µM (≈ 10 µg/mL) and the MIC (Pseudomonas aeruginosa [14]) was 9.7 µM (≈ 5.04 µg/mL). It also gave an MIC (Staphylococcus aureus [15]) of 38.6 µM (≈ 20.1 µg/mL) and an MBC (Bacillus cereus [16]) of 38.6 µM (≈ 20.1 µg/mL).
